Measured values published in ChEMBL document CHEMBL1133534, “1,3-Diaryl-4,5,6,7-tetrahydro-2H-isoindole derivatives: a new series of potent and selective COX-2 inhibitors in which a sulfonyl group is not a structural requisite” (J Med Chem, 2000).
The source made the active and inactive calls. The calls are words filed in the database; no cut-off is given here.

Legend:
[1] = species: Mus musculus; experiment: (§1) Compound was evaluated for its effective dose to inhibit exudate PGE-2
How it was run: (§2)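 Mice given compound or vehicle orally 18 h after air-pouch induction; 1 h later 500 µL sterile 1% carrageenan injected into pouch; sacrifice 5 h after carrageenan. Pouch lavaged with 2 mL heparinized HBSS, kept on ice, PGE2 measured by EIA after solid-phase extraction. ED50 from 3 or 4 dose points, at least 8 mice/group.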

[2] = species: Mus musculus; experiment: (§3) Compound was evaluated for its effective dose to inhibit gastric PGE-2; format: tissue-based; conditions: Stomach
How it was run: (§4)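 Mice with air pouches (18 h old) were dosed orally with compound or vehicle. After 1 h, 500 µL sterile 1% carrageenan was injected into the pouch, and mice were killed 5 h later. Pouch lavage (heparinized HBSS) was cooled on ice, and PGE2 was measured by EIA after solid-phase extraction. Excised stomachs were rinsed and incubated 15 min in PBS, and supernatant PGE2 was measured by EIA. ED50 from 3 or 4 doses, at least 8 mice/group.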

[3] = biological target: T1, Prostaglandin G/H synthase 1 (Mus musculus, UniProt P22437); experiment: Inhibition against prostaglandin G/H synthase 1 from mouse resident macrophages
T1 sequence (P22437 whole entry): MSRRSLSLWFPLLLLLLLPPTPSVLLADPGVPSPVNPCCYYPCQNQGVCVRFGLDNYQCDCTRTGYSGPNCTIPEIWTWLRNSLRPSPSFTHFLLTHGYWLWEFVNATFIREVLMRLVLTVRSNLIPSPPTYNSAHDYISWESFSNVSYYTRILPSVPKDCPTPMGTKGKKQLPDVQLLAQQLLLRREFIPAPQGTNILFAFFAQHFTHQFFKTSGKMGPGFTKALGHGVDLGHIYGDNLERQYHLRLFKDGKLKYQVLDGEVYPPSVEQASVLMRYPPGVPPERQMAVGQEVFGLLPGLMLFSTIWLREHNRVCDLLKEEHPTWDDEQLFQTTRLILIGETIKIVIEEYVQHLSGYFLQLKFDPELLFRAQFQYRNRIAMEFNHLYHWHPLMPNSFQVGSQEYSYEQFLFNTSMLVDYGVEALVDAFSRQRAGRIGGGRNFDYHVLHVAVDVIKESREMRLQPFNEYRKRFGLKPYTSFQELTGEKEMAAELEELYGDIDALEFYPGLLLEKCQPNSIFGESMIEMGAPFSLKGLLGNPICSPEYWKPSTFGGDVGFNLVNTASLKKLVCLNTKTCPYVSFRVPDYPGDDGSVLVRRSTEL

[4] = biological target: T2, Prostaglandin G/H synthase 2 (Mus musculus, UniProt Q05769); experiment: Inhibition against prostaglandin G/H synthase 2 from mouse resident macrophages
T2 sequence (Q05769 whole entry): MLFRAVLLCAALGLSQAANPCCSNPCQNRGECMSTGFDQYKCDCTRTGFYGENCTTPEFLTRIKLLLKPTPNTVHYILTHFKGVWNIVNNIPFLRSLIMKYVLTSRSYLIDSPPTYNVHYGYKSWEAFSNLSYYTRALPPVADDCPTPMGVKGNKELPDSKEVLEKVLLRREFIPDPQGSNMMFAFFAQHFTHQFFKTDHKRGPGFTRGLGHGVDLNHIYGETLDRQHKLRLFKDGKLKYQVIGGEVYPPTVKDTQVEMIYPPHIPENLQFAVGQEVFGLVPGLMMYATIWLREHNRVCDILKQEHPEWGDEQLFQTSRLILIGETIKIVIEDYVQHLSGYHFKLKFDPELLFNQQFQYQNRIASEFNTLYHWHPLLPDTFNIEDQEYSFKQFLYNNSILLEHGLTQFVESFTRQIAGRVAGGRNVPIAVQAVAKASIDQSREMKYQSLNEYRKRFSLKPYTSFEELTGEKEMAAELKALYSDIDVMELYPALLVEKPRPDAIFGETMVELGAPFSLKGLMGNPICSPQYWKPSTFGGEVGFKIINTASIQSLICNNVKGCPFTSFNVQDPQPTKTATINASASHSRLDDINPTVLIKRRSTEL

[5] = Gastric toxicity of the compound.
How it was run: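 Male Swiss mice, fasted overnight with water, were dosed orally at 400 mg/kg or given vehicle, and killed by cervical dislocation 5 h later. The stomach was opened and mucosal damage scored blind from 0 (normal) to 5 (perforation). Mean ± SEM, 8 animals/group.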

[6] = biological target: Prostaglandin G/H synthase 1 (Homo sapiens, UniProt P23219); experiment: Tested in vitro for inhibition against Prostaglandin G/H synthase 1 in human blood
Prostaglandin G/H synthase 1 (Homo sapiens, UniProt P23219), sequence (P23219 whole entry): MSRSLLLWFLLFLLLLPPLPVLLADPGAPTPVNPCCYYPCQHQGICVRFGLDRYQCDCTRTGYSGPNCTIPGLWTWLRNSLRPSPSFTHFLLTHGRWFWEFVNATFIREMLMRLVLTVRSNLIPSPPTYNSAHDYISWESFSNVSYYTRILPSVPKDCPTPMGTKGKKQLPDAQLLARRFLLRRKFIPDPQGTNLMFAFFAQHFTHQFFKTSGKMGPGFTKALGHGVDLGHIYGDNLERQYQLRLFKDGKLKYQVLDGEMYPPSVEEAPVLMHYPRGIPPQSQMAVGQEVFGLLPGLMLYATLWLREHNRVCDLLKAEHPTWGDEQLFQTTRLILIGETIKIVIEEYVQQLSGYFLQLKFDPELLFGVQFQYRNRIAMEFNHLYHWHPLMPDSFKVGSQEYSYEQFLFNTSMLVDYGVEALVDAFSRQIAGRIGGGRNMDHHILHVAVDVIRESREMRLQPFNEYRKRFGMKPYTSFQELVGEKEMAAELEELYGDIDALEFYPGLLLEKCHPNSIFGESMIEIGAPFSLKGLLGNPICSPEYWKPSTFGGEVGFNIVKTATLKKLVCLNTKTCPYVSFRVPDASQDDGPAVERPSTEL

[7] = test system: Rattus norvegicus; experiment: Effective dose for inhibition of edema after oral administration (95% confidence limits); format: functional
How it was run: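 Adjuvant-induced arthritis in female Lewis rats, with oral dosing. Edema of the noninjected paw was read at day 21, 10 rats/group. ED50 was estimated by linear regression with 95% confidence limits.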

[8] = biological target: T3, Prostaglandin G/H synthase 2 (Homo sapiens, UniProt P35354)
T3 sequence (P35354 whole entry): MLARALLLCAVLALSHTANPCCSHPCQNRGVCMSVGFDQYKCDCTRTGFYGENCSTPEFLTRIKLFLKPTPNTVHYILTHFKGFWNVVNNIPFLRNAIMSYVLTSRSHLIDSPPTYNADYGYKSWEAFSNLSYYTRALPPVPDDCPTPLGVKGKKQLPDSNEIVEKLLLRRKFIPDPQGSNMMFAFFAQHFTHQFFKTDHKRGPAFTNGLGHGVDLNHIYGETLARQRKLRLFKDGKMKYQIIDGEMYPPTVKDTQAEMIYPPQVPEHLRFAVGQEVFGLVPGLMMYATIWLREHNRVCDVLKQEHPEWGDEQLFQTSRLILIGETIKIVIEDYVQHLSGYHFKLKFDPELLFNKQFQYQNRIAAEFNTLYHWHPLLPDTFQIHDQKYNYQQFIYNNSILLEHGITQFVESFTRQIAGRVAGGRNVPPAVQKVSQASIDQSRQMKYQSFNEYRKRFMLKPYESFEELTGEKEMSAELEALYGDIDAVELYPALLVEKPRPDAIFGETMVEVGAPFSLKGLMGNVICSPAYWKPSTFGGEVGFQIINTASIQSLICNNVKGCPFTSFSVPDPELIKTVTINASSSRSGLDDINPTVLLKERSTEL

[9] = as §1; format: functional; conditions: Mus musculus; how it was run: as §2
[10] = test system: Rattus norvegicus; experiment: Effective dose for inhibition of edema of the non injected paw in rat
[11] = as §3; format: functional; conditions: Mus musculus, Stomach; how it was run: as §4
[12] = species: Mus musculus; experiment: Compound was evaluated for its effective dose to inhibit exudate PGE-2; In active; how it was run: as §2
[13] = test system: Rattus norvegicus; experiment: Inhibition of edema after oral administration at 2 mg/kg/day; format: functional
How it was run: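 Adjuvant-induced arthritis in female Lewis rats. Compound was given orally at 2 mg/kg/day, and noninjected paw edema inhibition was read at day 21, 10 rats/group.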

[14] = test system: Rattus norvegicus; experiment: Inhibition of edema after oral administration at 2 mg/kg, twice daily; format: functional
How it was run: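 Adjuvant-induced arthritis in female Lewis rats. Compound was given orally at 2 mg/kg twice daily, and noninjected paw edema inhibition was read at day 21, 10 rats/group.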

Compound | IC50 [3] | IC50 [4] | also measured
Fc1ccc(-c2[nH]c(-c3ccc(-n4ccnc4)cc3)c3c2CCCC3)cc1 | 500 nM | 42 nM | 
c1ccc(-c2cc3n(c2-c2ccccc2)CCC3)cc1 | < 1000 nM | 10 nM | 
Fc1ccc(-c2[nH]c(-c3ccc(F)cc3)c3c2C2CCC3C2)cc1 |  |  | Gastric score [5]: 0.3; ED50 [1]: 6.8 mg/kg; ED50 [2]: > 40 mg/kg; IC50 [6]: 1000 nM; ED50 [7]: 0.35 mg/kg/day; IC50 [8]: 0.08 nM
c1cc(-c2[nH]c(-c3ccncc3)c3c2C2CCC3C2)ccn1 |  | > 100 nM | 
c1ccc(-c2sc(-c3ccccc3)c3ccccc23)cc1 | 1000 nM | 10.9 nM | 
Fc1ccc(C2NC(c3ccc(F)cc3)c3ccccc32)cc1 (centres undefined) |  | > 100 nM | 
CSc1ccc(-c2[nH]c(-c3ccc(SC)cc3)c3c2CCCC3)cc1 | 500 nM | 500 nM | 
c1ccc(CN2Cc3c(-c4ccccc4)[nH]c(-c4ccccc4)c3C2)cc1 |  | > 100 nM | 
COc1ccc2c(c1)c(CC(=O)O)c(C)n2C(=O)c1ccc(Cl)cc1 [INDOMETHACIN] |  |  | Gastric score [5]: 2.4
CC1=C(C)Cc2c(-c3ccccc3)[nH]c(-c3ccccc3)c2C1 | > 100 nM | 14.5 nM | 
Cc1ccc(-c2cc(C(F)(F)F)nn2-c2ccc(S(N)(=O)=O)cc2)cc1 [CELECOXIB] |  |  | Gastric score [5]: 0.7; ED50 [9]: 10 mg/kg; ED50 [7]: 0.32 mg/kg/day; ED50 [10]: 0.37 mg/kg/day; ED50 [11]: > 40 mg/kg
c1ccc(-c2cc(-c3ccccc3)n3c2CCC3)cc1 | < 1000 nM | 50 nM | 
C1=CC2CCC1c1c(-c3ccccc3)[nH]c(-c3ccccc3)c12 | > 1000 nM | 35.6 nM | 
c1ccc(C2NC(c3ccccc3)c3ccccc32)cc1 (centres undefined) | > 2500 nM |  | 
c1ccc(-c2cn3c(c2-c2ccccc2)CCC3)cc1 | 2500 nM | 28.7 nM | 
c1cn(-c2ccc(-c3[nH]c(-c4ccc(-n5ccnc5)cc4)c4c3CCCC4)cc2)cn1 | 1000 nM | > 100 nM | 
Cc1ccc(-c2[nH]c(-c3ccc(C)cc3)c3c2CCCC3)cc1 | 500 nM |  | IN [12]: inactive
CC(=O)Nc1cc(-c2[nH]c(-c3ccc(F)c(NC(C)=O)c3)c3c2C2CCC3C2)ccc1F |  | > 100 nM | 
c1ccc(-c2[nH]c(-c3ccccc3)c3c2C2CCC3C2)cc1 | 100 nM | 2.6 nM | Gastric score [5]: 0.3; ED50 [1]: 20 mg/kg; ED50 [2]: 80 mg/kg
Clc1cc2c(cc1Cl)C(c1ccccc1)NC2c1ccccc1 (centres undefined) |  | > 100 nM | 
CC1Cc2c(-c3ccccc3)[nH]c(-c3ccccc3)c2CC1C (centres undefined) | 1000 nM | 3.1 nM | 
Fc1ccc(-c2[nH]c(-c3ccc(F)cc3)c3c2C2CCC3CC2)cc1 | 230 nM | 0.6 nM | Gastric score [5]: 0.3; ED50 [1]: 3.5 mg/kg; ED50 [2]: > 20 mg/kg; IC50 [6]: 30000 nM; ED50 [7]: 0.15 mg/kg/day; IC50 [8]: 0.12 nM

More lines, main results first:

IC50 [3] | IC50 [4] | Compound | also measured
250 nM |  | c1ccc(-c2[nH]c(-c3ccccc3)c3c2CCC3)cc1 | ED50 [1]: 20 mg/kg; ED50 [2]: 10 mg/kg
1000 nM | > 100 nM | c1ccc(-c2[nH]c(-c3ccccc3)c3c2CNC3)cc1 | 
> 5000 nM | 5 nM | Clc1ccc(-c2[nH]c(-c3ccc(Cl)cc3)c3c2CCCC3)cc1 | ED50 [1]: 20 mg/kg; ED50 [2]: > 80 mg/kg
500 nM | 4.5 nM | Fc1ccc(-c2[nH]c(-c3ccc(F)cc3)c3c2C2C=CC3C2)cc1 | 
> 2500 nM |  | c1ccc([C@H]2N[C@H](c3ccccc3)c3ccccc32)cc1 | ED50 [1]: 100 mg/kg; ED50 [2]: 100 mg/kg
 | > 100 nM | O=C(O)Cn1c(-c2ccccc2)c2c(c1-c1ccccc1)CCCC2 | 
1000 nM | 21.3 nM | COc1ccc(-c2[nH]c(-c3ccc(OC)cc3)c3c2CCCC3)cc1 | 
1000 nM | 1.8 nM | Nn1c(-c2ccccc2)c2c(c1-c1ccccc1)CCCC2 | 
 | > 100 nM | CNc1cc(-c2[nH]c(-c3ccc(F)c(NC)c3)c3c2C2CCC3C2)ccc1F | 
 | > 1000 nM | Cn1c(-c2ccccc2)c2c(c1-c1ccccc1)CCCC2 | 
 | > 10000 nM | CS(=O)(=O)c1ccc(-c2[nH]c(-c3ccc(S(C)(=O)=O)cc3)c3c2C2CCC3C2)cc1 | 
100 nM | 1.5 nM | c1ccc(-c2[nH]c(-c3ccccc3)c3c2CCCC3)cc1 | ED50 [1]: 20 mg/kg; ED50 [2]: 50 mg/kg
100 nM | 1.7 nM | Fc1ccc(-c2[nH]c(-c3ccc(F)cc3)c3c2CCCC3)cc1 | ED50 [1]: 20 mg/kg; ED50 [2]: 50 mg/kg; inhibition in vivo at 2 mg/kg/day [13]: 15%
> 5000 nM | 700 nM | CS(=O)(=O)c1ccc(-c2[nH]c(-c3ccc(F)cc3)c3c2C2CCC3C2)cc1 (centres undefined) | 
100 nM | 2.9 nM | Fc1ccc(-c2[nH]c(-c3ccc(F)cc3)c3c2CCC3)cc1 | Gastric score [5]: 0.7; ED50 [1]: 20 mg/kg; ED50 [2]: > 80 mg/kg; inhibition in vivo at 2 mg/kg [14]: 14%
> 1000 nM | 500 nM | CS(=O)(=O)Nn1c(-c2ccccc2)c2c(c1-c1ccccc1)CCCC2 | 
 | > 1000 nM | CC1=C(C)Cc2c(c(-c3ccccc3)n(C)c2-c2ccccc2)C1 | 
250 nM | 1.6 nM | c1ccc(-c2[nH]c(-c3ccccc3)c3c2C2CCC3CC2)cc1 | ED50 [1]: > 40 mg/kg; ED50 [2]: > 40 mg/kg
